SMILES strings stand for the structures.

For experiment [1], the system named is Oocyte. Description: Activity at Wistar rat cortex AMPA receptor expressed in Xenopus laevis oocytes assessed as 5-fold increase of (S)-AMPA-induced current. The format is cell-based. The method in brief: (§1)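 Two-electrode voltage clamp on Xenopus oocytes injected with rat cortex poly(A+) mRNA. Current is evoked by (S)-AMPA at 10 µM with drug co-applied. Compounds alone were checked on the holding current. Mean ± SEM, n ≥ 2–3.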

Experiment [2] has as its system Oocyte. Description: Activity at Wistar rat cortex AMPA receptor expressed in Xenopus laevis oocytes assessed as 2-fold increase of (S)-AMPA-induced current. The format is cell-based. The method in brief: as §1
The subject of experiment [3] is Oocyte. Description: Activity at Wistar rat cortex AMPA receptor expressed in Xenopus laevis oocytes assessed as maximum increase of (S)-AMPA-induced current. The class given is cell-based. In short, it runs like this:
as §1

The test system of experiment [4] is Hippocampus. Description: Increase in (S)-AMPA-stimulated [3H]noradrenaline release in Wistar rat hippocampus at 30 uM relative to control. The format is functional. The method in brief: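 Rat hippocampal slices preloaded with [³H]-noradrenaline. Release is stimulated by (S)-AMPA, with drug at 30 µM. Drug alone was compared with basal DMSO control release. Result is the % increase in AMPA-evoked release.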

Experiment [5] is described as follows: Activity at Wistar rat cortex AMPA receptor expressed in Xenopus laevis oocytes assessed as effect on (S)-AMPA-induced current. The class given is cell-based. The note with it: Oocyte. In short, it runs like this:
as §1

In the case of `CCN1CNS(=O)(=O)c2cc(C(F)(F)F)ccc21`, the Activity in experiment [1] and in experiment [2] was greater than 300 µM throughout.
As to `CCN1CNS(=O)(=O)c2cc(I)ccc21`, the Activity was 95 µM in experiment [2] and greater than 400% in experiment [3].
Regarding `CCN1CNS(=O)(=O)c2cc([N+](=O)[O-])ccc21`, the Activity in experiment [1] is 45 µM; in experiment [2], 16 µM; in experiment [3] it was greater than 1000%.
For the molecule `CN1C=NS(=O)(=O)c2cc(Cl)ccc21`, the Activity in experiment [1] and in experiment [2] was greater than 1000 µM in each case.
With `NS(=O)(=O)c1cc2c(cc1Cl)NC(C1CC3C=CC1C3)NS2(=O)=O` (centres undefined) [CYCLOTHIAZIDE], the Activity in experiment [4] is 73%; in experiment [1], 9.8 µM; in experiment [2], 1.6 µM; in experiment [3] it was 844%. Also, the EC50 in experiment [5] was 7.1 µM.
With `CCN1CNS(=O)(=O)c2cc(C(=O)Oc3ccccc3)ccc21`, the Activity in experiment [1] is 180 µM; in experiment [2], 32 µM; in experiment [3], greater than 600%.
Regarding `O=S1(=O)N[C@H]2CCCN2c2ccccc21`, the Activity in experiment [4] was 0%; in experiment [1], 78.2 µM; in experiment [2] it was 24.6 µM; in experiment [3], 1260%. For the same molecule, in experiment [5], the EC50 stood at 130 µM.
With `CN1CNS(=O)(=O)c2cc(Cl)ccc21`, the figures for the Activity in experiment [1], in experiment [2] and in experiment [3] were 18 µM, 6 µM and 1740%, respectively.
On to `CCN1CNS(=O)(=O)c2cc(NC(C)=O)ccc21`, for which the Activity in experiment [1] and in experiment [2] was greater than 300 µM each time.
Regarding `Cc1ccc2c(c1)S(=O)(=O)NCN2C`, the Activity in experiment [1] was 47 µM; in experiment [2], 21 µM; in experiment [3] it was greater than 3000%.
With `CCN1CNS(=O)(=O)c2ccccc21`, the Activity in experiment [1] was 38 µM; in experiment [2] it was 14 µM; in experiment [3] it was greater than 1800%.
For the molecule `CCN1C=NS(=O)(=O)c2cc(C)ccc21`, the Activity is greater than 1000 µM in experiment [1], 300 µM in experiment [2] and greater than 300% in experiment [3].
Turning to `CCN1CNS(=O)(=O)c2cc(C(=O)OC)ccc21`, the Activity in experiment [1] and in experiment [2] was greater than 100 µM throughout.
As to `CCN1CNS(=O)(=O)c2cc(OC)ccc21`, the Activity in experiment [1] is 190 µM; in experiment [2], 68 µM; in experiment [3], greater than 600%.
Regarding `Cc1ccc2c(c1)S(=O)(=O)N=CN2C`, the Activity is 650 µM in experiment [1], 320 µM in experiment [2] and greater than 600% in experiment [3].
Consider `CN1CNS(=O)(=O)c2cc([N+](=O)[O-])ccc21`, for which the Activity in experiment [1] was 26 µM; in experiment [2], 11 µM; in experiment [3] it was greater than 1400%.
In the case of `CN1CNS(=O)(=O)c2cc(N)ccc21`, the Activity in experiment [1] and in experiment [2] was greater than 300 µM each time.
In the case of `CCN1CNS(=O)(=O)c2cc(C)ccc21`, the Activity in experiment [1] is 95 µM; in experiment [2], 25 µM; in experiment [3], greater than 1300%.
For `CN1CN(C)S(=O)(=O)c2cc(Cl)ccc21`, the figures for the Activity in experiment [1], in experiment [2] and in experiment [3] were 17 µM, 7 µM and greater than 1900%, respectively.
As to `CC1Nc2ccc(Cl)cc2S(=O)(=O)N1` (centres undefined), the Activity in experiment [1] was 509 µM; in experiment [2], 134 µM; in experiment [3], greater than 700%.
Take `CCN1CNS(=O)(=O)c2cc(Br)ccc21`: the Activity in experiment [1] is 78 µM; in experiment [2] it was 29 µM; in experiment [3], greater than 1100%.
For `CN1C=NS(=O)(=O)c2ccccc21`, the Activity in experiment [1] is greater than 1000 µM; in experiment [2], 450 µM.
Consider `CN1CNS(=O)(=O)c2ccccc21`, for which the Activity was 46 µM in experiment [1], 22 µM in experiment [2] and greater than 1900% in experiment [3].
With `CCN1CNS(=O)(=O)c2cc(C(=O)O)ccc21`, the Activity in experiment [1] and in experiment [2] was greater than 100 µM throughout.
Take `CCN1CNS(=O)(=O)c2cc(N)ccc21`: the Activity in experiment [1] and in experiment [2] was greater than 300 µM in each case.
For `CN1CN(C)S(=O)(=O)c2ccccc21`, the Activity in experiment [1] is 127 µM; in experiment [2], 37 µM; in experiment [3] it was greater than 1700%.
On to `CCN1C=NS(=O)(=O)c2cc(Cl)ccc21`, for which the Activity in experiment [1] was greater than 1000 µM; in experiment [2], 400 µM; in experiment [3] it was greater than 400%.
As for `CCN1CN(C)S(=O)(=O)c2cc(Cl)ccc21`, the values for the Activity in experiment [1], in experiment [2] and in experiment [3] were 64 µM, 21 µM and greater than 1100%, respectively.

The values above are taken from ChEMBL document CHEMBL1145399, “Design, synthesis, and pharmacology of novel 7-substituted 3,4-dihydro-2H-1,2,4-benzothiadiazine 1,1-dioxides as positive allosteric modulators of AMPA receptors” (J Med Chem, 2007).
